{"data": "Assay results from different studies", "ABL1 F317I non-phosphorylated": "Tyrosine-protein kinase ABL1, non-phosphorylated (ABL1, Homo sapiens, UniProt P00519, F317I)", "ABL1 F317L phosphorylated": "Tyrosine-protein kinase ABL1, phosphorylated (ABL1, Homo sapiens, UniProt P00519, F317L)", "ABL1 Y253F": "Tyrosine-protein kinase ABL1 (ABL1, Homo sapiens, UniProt P00519, Y253F)", "ABL1 Q252H": "Tyrosine-protein kinase ABL1 (ABL1, Homo sapiens, UniProt P00519, Q252H)", "ABL1 phosphorylated": "Tyrosine-protein kinase ABL1, phosphorylated (ABL1, Homo sapiens, UniProt P00519)", "ABL1 T315I phosphorylated": "Tyrosine-protein kinase ABL1, phosphorylated (ABL1, Homo sapiens, UniProt P00519, T315I)", "ABL1 E255K": "Tyrosine-protein kinase ABL1 (ABL1, Homo sapiens, UniProt P00519, E255K)", "ABL1 F317I phosphorylated": "Tyrosine-protein kinase ABL1, phosphorylated (ABL1, Homo sapiens, UniProt P00519, F317I)", "ABL1 T315I non-phosphorylated": "Tyrosine-protein kinase ABL1, non-phosphorylated (ABL1, Homo sapiens, UniProt P00519, T315I)", "ABL1 non-phosphorylated": "Tyrosine-protein kinase ABL1, non-phosphorylated (ABL1, Homo sapiens, UniProt P00519)", "ABL1 E255K phosphorylated": "Tyrosine-protein kinase ABL1, phosphorylated (ABL1, Homo sapiens, UniProt P00519, E255K)", "ABL1 H396P non-phosphorylated": "Tyrosine-protein kinase ABL1, non-phosphorylated (ABL1, Homo sapiens, UniProt P00519, H396P)"}
{"Structure (SMILES)": "Nc1ncc2c(n1)-c1c([nH]c3ccc(C#CC4CC4)cc13)CCCC2", "target": "ABL1 F317I non-phosphorylated", "read-out": "binding", "method": "competition with immobilised ligand", "concentration": "1 µM", "remaining binding [%]": 84}
{"Structure (SMILES)": "O=C(c1ccc(Nc2ncc(Cl)c(-c3ccc(Cl)s3)n2)cc1)N1CCC(N2CCCC2)CC1", "target": "ABL1 F317L phosphorylated", "read-out": "binding", "method": "competition with immobilised ligand", "concentration": "1 µM", "remaining binding [%]": 58}
{"Structure (SMILES)": "COc1ccnn2ncc(-c3ccnc(N(C)C)n3)c12", "target": "ABL1 Y253F", "read-out": "binding", "concentration": "1 µM", "remaining binding [%]": 79}
{"Structure (SMILES)": "C[C@H](c1ccc(F)cc1)N(Cc1cccc(C(=O)O)c1)C(=O)c1cnc2ccccc2c1", "target": "ABL1 F317L phosphorylated", "read-out": "cell-free assay", "method": "competition with immobilised ligand", "concentration": "1 µM", "remaining binding [%]": 99}
{"Structure (SMILES)": "N[C@H]1CCN(c2nccc(-c3cnn4ncccc34)n2)C1", "target": "ABL1 Q252H", "read-out": "binding", "concentration": "1 µM", "remaining binding [%]": 59}
{"Structure (SMILES)": "Cc1nc(N2CC[C@@H](O)C2)ncc1-c1cc(C(F)(F)F)cc2[nH]ncc12", "target": "ABL1 phosphorylated", "read-out": "binding", "method": "competition with immobilised ligand", "concentration": "1 µM", "remaining binding [%]": 61}
{"Structure (SMILES)": "Cc1cnc(Nc2ccc(C(=O)N3CCC(N4CCCC4)CC3)cc2)nc1-c1cc2ccccc2s1", "target": "ABL1 T315I phosphorylated", "read-out": "binding", "method": "competition with immobilised ligand", "concentration": "1 µM", "remaining binding [%]": 2.1}
{"Structure (SMILES)": "CN(C)c1ncc(F)c(-c2cnn3ncccc23)n1", "target": "ABL1 E255K", "read-out": "binding", "concentration": "1 µM", "remaining binding [%]": 66}
{"Structure (SMILES)": "COc1cnc(Nc2cccc(S(N)(=O)=O)c2)nc1N1CCN(c2ccccc2)CC1", "target": "ABL1 F317I phosphorylated", "read-out": "binding", "method": "competition with immobilised ligand", "concentration": "1 µM", "remaining binding [%]": 98}
{"Structure (SMILES)": "CN(c1nccc(-c2cnn3ncccc23)n1)C1CC1", "target": "ABL1 E255K", "read-out": "binding", "concentration": "1 µM", "remaining binding [%]": 100}
{"Structure (SMILES)": "O=C(Nc1cnc(Oc2ccc(F)cc2)nc1)N1CCc2ncccc2[C@@H]1c1ccc(F)cc1", "target": "ABL1 T315I non-phosphorylated", "read-out": "cell-free assay", "method": "competition with immobilised ligand", "concentration": "1 µM", "remaining binding [%]": 100}
{"Structure (SMILES)": "O=C(NCC1CCOCC1)c1n[nH]cc1NC(=O)c1c(F)cccc1F", "target": "ABL1 T315I phosphorylated", "read-out": "binding", "method": "competition with immobilised ligand", "concentration": "1 µM", "remaining binding [%]": 91}
{"Structure (SMILES)": "COc1cnc(Nc2cccc(S(N)(=O)=O)c2)nc1N1CCN(c2ccccc2)C(=O)C1", "target": "ABL1 T315I non-phosphorylated", "read-out": "binding", "method": "competition with immobilised ligand", "concentration": "1 µM", "remaining binding [%]": 83}
{"Structure (SMILES)": "O=C(Nc1c[nH]nc1C(=O)NC1CCNCC1)c1cc(F)cc(F)c1", "target": "ABL1 non-phosphorylated", "read-out": "binding", "method": "competition with immobilised ligand", "concentration": "1 µM", "remaining binding [%]": 98}
{"Structure (SMILES)": "O=C(NCCCN1CCOCC1)c1ccc(Nc2nccc(-c3cc4ccccc4s3)n2)cc1", "target": "ABL1 F317I non-phosphorylated", "read-out": "binding", "method": "competition with immobilised ligand", "concentration": "1 µM", "remaining binding [%]": 100}
{"Structure (SMILES)": "O=C(N1CCS(=O)(=O)CC1)N1C[C@H](c2ccc(OC(F)(F)F)cc2)C[C@H](c2nc(C3CC3)no2)C1", "target": "ABL1 T315I phosphorylated", "read-out": "cell-free assay", "method": "competition with immobilised ligand", "concentration": "1 µM", "remaining binding [%]": 100}
{"Structure (SMILES)": "O=C(NCCCN1CCOCC1)c1ccc(Nc2ncc(Cl)c(-c3ccc(Cl)s3)n2)cc1", "target": "ABL1 F317I phosphorylated", "read-out": "binding", "method": "competition with immobilised ligand", "concentration": "1 µM", "remaining binding [%]": 99}
{"Structure (SMILES)": "CN1CCN(c2cnc3c(C4CCN(C(=O)c5ccc(OC(F)(F)F)cc5N)CC4)ncnc3c2)CC1", "target": "ABL1 E255K phosphorylated", "read-out": "binding", "method": "competition with immobilised ligand", "concentration": "1 µM", "remaining binding [%]": 98}
{"Structure (SMILES)": "CN(CCCC(F)(F)F)c1nccc(-c2cnn3ncccc23)n1", "target": "ABL1 Q252H", "read-out": "binding", "concentration": "1 µM", "remaining binding [%]": 100}
{"Structure (SMILES)": "O=C(c1ccc(Nc2ncc(Cl)c(-c3cc4ccccc4s3)n2)cc1)N1CCC(N2CCCC2)CC1", "target": "ABL1 non-phosphorylated", "read-out": "binding", "method": "competition with immobilised ligand", "concentration": "1 µM", "remaining binding [%]": 17}
{"Structure (SMILES)": "c1cnn2ncc(-c3ccnc(N4CCC45COC5)n3)c2c1", "target": "Tyrosine-protein kinase ABL1 (ABL1, Homo sapiens, UniProt P00519, T315I)", "read-out": "binding", "concentration": "1 µM", "remaining binding [%]": 64}
{"Structure (SMILES)": "C=CC(=O)N1CCC(C(=O)NCC(=O)N2CCN(c3nc(-c4cnc(N)nc4C(F)F)nc(N4CCOCC4)n3)CC2)CC1", "target": "ABL1 H396P non-phosphorylated", "read-out": "binding", "method": "competition with immobilised ligand", "concentration": "1 µM", "remaining binding [%]": 94}
{"Structure (SMILES)": "COc1ncc2cc3ccccc3nc2c1C#N", "target": "ABL1 T315I non-phosphorylated", "read-out": "cell-free assay", "method": "competition with immobilised ligand", "concentration": "5 µM", "remaining binding [%]": 100}
{"Structure (SMILES)": "C[C@@H](c1ccc(-n2cnc3c(N)ncnc32)cc1)N1CCc2nn(C)c(Cc3ccccc3)c2C1=O", "target": "ABL1 F317L phosphorylated", "read-out": "binding", "method": "competition with immobilised ligand", "concentration": "0.1 µM", "remaining binding [%]": 49}
{"Structure (SMILES)": "O=C(c1ccc(Nc2nccc(-c3cc4ccccc4s3)n2)cc1)N1CCC(N2CCCC2)CC1", "target": "Tyrosine-protein kinase ABL1, phosphorylated (ABL1, Homo sapiens, UniProt P00519, Y253F)", "read-out": "binding", "method": "competition with immobilised ligand", "concentration": "1 µM", "remaining binding [%]": 6.2}
{"Structure (SMILES)": "CC1=C(C#N)C(c2ccc3c(c2)c(NC(=O)c2ccccc2C)nn3C)C(C#N)=C(C)N1", "target": "ABL1 H396P non-phosphorylated", "read-out": "cell-free assay", "method": "competition with immobilised ligand", "concentration": "1 µM", "remaining binding [%]": 100}
{"Structure (SMILES)": "CCN1CCN(Cc2ccc(C(=O)Nc3ccc(C)c(Oc4ccc5c(c4)CC(=O)N5)c3)cc2C(F)(F)F)CC1", "target": "Tyrosine-protein kinase ABL1, phosphorylated (ABL1, Homo sapiens, UniProt P00519, H396P)", "read-out": "binding", "method": "competition with immobilised ligand", "concentration": "1 µM", "remaining binding [%]": 62}
{"Structure (SMILES)": "CN(C)C(=O)Cn1cc(-c2nc(C3(c4ccc(-c5cnc(N)nc5)cc4)CC3)no2)cn1", "target": "ABL1 E255K phosphorylated", "read-out": "binding", "method": "competition with immobilised ligand", "concentration": "1 µM", "remaining binding [%]": 100}
{"Structure (SMILES)": "CNC(=O)[C@@H]1CC[C@@H](n2c(-c3ccc4cnccc4c3)nc3ccc(C(=O)NCc4cccc(C(N)=O)c4)cc32)C1", "target": "Tyrosine-protein kinase ABL1, non-phosphorylated (ABL1, Homo sapiens, UniProt P00519, Q252H)", "read-out": "binding", "method": "competition with immobilised ligand", "concentration": "1 µM", "remaining binding [%]": 87}
{"Structure (SMILES)": "CN(C)c1nccc(-c2cnc3ncccn23)n1", "target": "ABL1 Y253F", "read-out": "binding", "concentration": "1 µM", "remaining binding [%]": 41}
{"Structure (SMILES)": "O=C1NC(c2ccccn2)Sc2ccccc21 (centres unmarked)", "target": "ABL1 phosphorylated", "read-out": "cell-free assay", "method": "competition with immobilised ligand", "concentration": "1 µM", "remaining binding [%]": 72}
{"Structure (SMILES)": "c1cncc(-c2cccc(Nc3nccc(NC4CCCCC4)n3)c2)c1", "target": "ABL1 H396P non-phosphorylated", "read-out": "binding", "method": "competition with immobilised ligand", "concentration": "10 µM", "remaining binding [%]": 9}
